According to PMC5599134 (Structure (London, England : 1993), 2017):
Each block holds one molecule with its values, some of them ahead of it. Ends that are not written are not given here.

Legend:
[1] = target: Snap25b (Synaptosomal-associated protein 25), wild type, full length (human) (UniProt P60880); experiment: ITC
Snap25b-WT [2] = experiment: In vitro palmitate transfer from NBD-palmitoyl-CoA to Snap25b; format: biochemical, human; conditions: both in absence and presence of purified Snap25b-WT
DHHC17 = experiment: Autoacylation of DHHC17 in 17-ODYA metabolic labeling; format: cell-based, human; conditions: HEK-293T, click chemistry
Summary of the method: (§1)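 HEK-293T cells (DMEM, 10% FBS, 37°C, 5% CO2) co-transfected with 2 μg GFP-DHHC17 (wild type or mutants) and 0.5 μg EGFP-Snap25b, cysteine-less C4A or empty vector, using PEI-max. At 24 h, cells given serum-free DMEM with 100 μM 17-ODYA for 4 h at 37°C, then lysed in dodecylmaltoside buffer. Click reaction with rhodamine azide/CuSO4/TCEP/TBTA for 1 h at room temperature. In-gel rhodamine fluorescence; anti-GFP and anti-Snap25b blots; bands quantitated.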

Snap25b [3] = format: cell-based, human; conditions: HEK-293T, 100 μM 17-ODYA, 4 h, 37°C; Rhodamine-azide click; n=3
Summary of the method: as §1

ANK17 domain of DHHC17 = target: T1, ANK17 domain of DHHC17 (Homo sapiens, UniProt Q8IUH5); experiment: ITC titration of ANK17-WT with Snap25b species; format: binding; conditions: for effect of alanine mutation in Snap25b on binding to ANK17 (in words): ITC, ANK17-WT titrated into Snap25b mutants, 25°C, 1X PBS 1 mM DTT
T1 sequence (Q8IUH5 50-288): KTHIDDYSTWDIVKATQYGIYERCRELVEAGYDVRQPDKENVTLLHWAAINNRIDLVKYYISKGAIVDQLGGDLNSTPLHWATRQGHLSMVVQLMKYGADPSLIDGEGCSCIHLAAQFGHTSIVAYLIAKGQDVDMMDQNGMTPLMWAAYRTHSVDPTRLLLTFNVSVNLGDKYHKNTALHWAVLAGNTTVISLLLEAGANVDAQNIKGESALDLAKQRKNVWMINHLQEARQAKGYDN

[4] = target: Snap25b_(111–120) peptide (human); experiment: ITC
[5] = target: Snap25b-C4A (cysteine-less mutant), full length (human) (UniProt P60880); experiment: ITC
Snap25b-WT [6] = experiment: Co2+ affinity pull-down of GFP-Snap25b-WT by DHHC17 mutants in HEK-293T cells; format: cell-based, human; conditions: 24 h co-transfection, Co2+ (Talon) pull down, gel-densitometry
wild-type Htt = experiment: ITC titration of ANK17-W130A into MBP-Htt1–548; format: binding; conditions: titrated into MBP-Htt1–548, 25°C, 1X PBS 1 mM DTT
Snap25b-WT [7] = experiment: ITC titration of ANK17 mutants into full-length Snap25b-WT; format: binding, human; conditions: ANK17 mutants titrated into Snap25b-WT, 25°C, 1X PBS 1 mM DTT
[8] = Size exclusion chromatography; format: physicochemical; conditions: Superdex-200
Summary of the method: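 His-tagged protein expressed in E. coli BL21(DE3)-Gold and Ni-NTA purified. Spun at 21000 × g for 20 min at 4°C, then about 200 μL injected onto Superdex-200. Column buffer was 50mM Tris-HCl, 50mM NaCl, 5% glycerol, 1mM DTT for crystallization, or 1X PBS pH 7.4 with 1 mM DTT for ITC. Peak fractions pooled.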

Snap25b [9] = conditions: palmitoylated enzyme intermediate; ref Greaves et al., 2017; cited from earlier work

fold reduction of affinity against ANK17-WT [1]: 5 fold
Molecule: ANK17-Y67A (domain or fragment)

Molecule: DHHC17: full length human DHHC17 palmitoyltransferase (NP_056151)
autopalmitoylation with or without Snap25b (in words) (Snap25b-WT [2]): does not appear to get autopalmitoylated to appreciable levels
autoacylation (in words) (DHHC17): did not detect any autoacylation
S-acylation (palmitate transfer) of Snap25b (in words) (Snap25b [3]): readily transfers palmitate to Snap25b

effect of alanine mutation in Snap25b on binding to ANK17 (in words) (ANK17 domain of DHHC17): largest reduction in binding affinity
Molecule: P117A: Snap25b alanine mutant P117A (GFP fusion in pull-down)
effect of alanine mutation in Snap25b on binding to ANK17 (in words) (ANK17 domain of DHHC17; listed as Snap25b-P117A): showed only marginal heat of binding and we could not obtain any fitting of the integrated heats

Molecule: GVVASQPARV [Snap25b111–120]
Kd (ANK17 domain of DHHC17): ~11 µM

Molecule: mutation to phenylalanine: full length DHHC17 with W130 mutated to phenylalanine
S-acylation (palmitate transfer) of Snap25b (in words) (Snap25b [3]): loss of function of W130A can be recovered

Kd [4]: 11 µM
Kd [5]: 3 µM
Molecule: ankyrin repeat domain of Human DHHC17 (ANK17), wild type (domain or fragment)

Molecule: W130A: full length DHHC17 mutant W130A (GFP fusion)
amount of Snap25b pulled down by DHHC17 mutant (in words) (Snap25b-WT [6]): largest decrease in affinity
S-acylation (palmitate transfer) of Snap25b (in words) (Snap25b [3]): severely reduced levels of palmitoylation

effect of alanine mutation in Snap25b on binding to ANK17 (in words) (ANK17 domain of DHHC17): followed by the V113A and Q116A
Molecule: V113A: Snap25b alanine mutant V113A (GFP fusion in pull-down)

Molecule: N100A: full length DHHC17 mutant N100A (GFP fusion)
amount of Snap25b pulled down by DHHC17 mutant (in words) (Snap25b-WT [6]): largest decrease in affinity
S-acylation (palmitate transfer) of Snap25b (in words) (Snap25b [3]): severely reduced levels of palmitoylation

B1: DHHC17-C467S: mutation of the cysteine of DHHC domain to serine (protein, UniProt Q8IUH5 1-632, looked up, variant C467S)
Palmitoyltransferase ZDHHC17: MQREEGFNTKMADGPDEYDTEAGCVPLLHPEEIKPQSHYNHGYGEPLGRKTHIDDYSTWDIVKATQYGIYERCRELVEAGYDVRQPDKENVTLLHWAAINNRIDLVKYYISKGAIVDQLGGDLNSTPLHWATRQGHLSMVVQLMKYGADPSLIDGEGCSCIHLAAQFGHTSIVAYLIAKGQDVDMMDQNGMTPLMWAAYRTHSVDPTRLLLTFNVSVNLGDKYHKNTALHWAVLAGNTTVISLLLEAGANVDAQNIKGESALDLAKQRKNVWMINHLQEARQAKGYDNPSFLRKLKADKEFRQKVMLGTPFLVIWLVGFIADLNIDSWLIKGLMYGGVWATVQFLSKSFFDHSMHSALPLGIYLATKFWMYVTWFFWFWNDLNFLFIHLPFLANSVALFYNFGKSWKSDPGIIKATEEQKKKTIVELAETGSLDLSIFCSTCLIRKPVRSKHCGVCNRCIAKFDHHSPWVGNCVGAGNHRYFMGYLFFLLFMICWMIYGCISYWGLHCETTYTKDGFWTYITQIATCSPWMFWMFLNSVFHFMWVAVLLMCQMYQISCLGITTNERMNARRYKHFKVTTTSIESPFNHGCVRNIIDFFEFRCCGLFRPVIVDWTRQYTIEYDQISGSGYQLV
S-acylation (palmitate transfer) of Snap25b (in words) (Snap25b [3]): does not show any appreciable transfer

effect of alanine mutation in ANK17 on binding to full-length Snap25b (in words) (Snap25b-WT [7]): showed only heat of dilution
B2: ANK17-W130A: ANK17 with alanine substitution at position W130 (protein, UniProt Q8IUH5 50-288, looked up, variant W130A)
chain: KTHIDDYSTWDIVKATQYGIYERCRELVEAGYDVRQPDKENVTLLHWAAINNRIDLVKYYISKGAIVDQLGGDLNSTPLHAATRQGHLSMVVQLMKYGADPSLIDGEGCSCIHLAAQFGHTSIVAYLIAKGQDVDMMDQNGMTPLMWAAYRTHSVDPTRLLLTFNVSVNLGDKYHKNTALHWAVLAGNTTVISLLLEAGANVDAQNIKGESALDLAKQRKNVWMINHLQEARQAKGYDN
modifications: ankyrin repeat domain
binding of ANK17 mutant to wild-type Htt (in words) (wild-type Htt): no discernible signs of binding to wild-type Htt

B3: ANK17: cytoplasmic ankyrin repeat domain of human DHHC17, residues K50 to D288 (protein, UniProt Q8IUH5 50-288, looked up, fragment)
chain: KTHIDDYSTWDIVKATQYGIYERCRELVEAGYDVRQPDKENVTLLHWAAINNRIDLVKYYISKGAIVDQLGGDLNSTPLHWATRQGHLSMVVQLMKYGADPSLIDGEGCSCIHLAAQFGHTSIVAYLIAKGQDVDMMDQNGMTPLMWAAYRTHSVDPTRLLLTFNVSVNLGDKYHKNTALHWAVLAGNTTVISLLLEAGANVDAQNIKGESALDLAKQRKNVWMINHLQEARQAKGYDN
modifications: ankyrin repeat domain
size exclusion peak homogeneity (in words) [8]: homogenous and monodisperse peaks

B4: DHHC15: DHHC15 palmitoyl transferase (NM_144969), comparison enzyme (protein, UniProt Q96MV8 1-337, looked up)
Palmitoyltransferase ZDHHC15: MRRGWKMALSGGLRCCRRVLSWVPVLVIVLVVLWSYYAYVFELCLVTVLSPAEKVIYLILYHAIFVFFTWTYWKSIFTLPQQPNQKFHLSYTDKERYENEERPEVQKQMLVDMAKKLPVYTRTGSGAVRFCDRCHLIKPDRCHHCSVCAMCVLKMDHHCPWVNNCIGFSNYKFFLQFLAYSVLYCLYIATTVFSYFIKYWRGELPSVRSKFHVLFLLFVACMFFVSLVILFGYHCWLVSRNKTTLEAFCTPVFTSGPEKNGFNLGFIKNIQQVFGDKKKFWLIPIGSSPGDGHSFPMRSMNESQNPLLANEETWEDNEDDNQDYPEGSSSLAVETET
modifications: 10xHis tag
palmitate transfer to Snap25b (in words) (Snap25b [9]): capable of transferring palmitate to a protein substrate such as Snap25b
